Source: ChEMBL document CHEMBL4513216, “Probing the Open Global Health Chemical Diversity Library for Multistage-Active Starting Points for Next-Generation Antimalarials” (ACS Infect Dis, 2020)

Experiment: Toxicity liver stage against HepG2, at 10uM
Type: cell-based
Set-up: test concentration 10 uM, cell line HepG2-A16-CD81EGFP
Conditions: human, HepG2-A16-CD81EGFP cells; read-out: INHIBITION
Method in brief: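 Uninfected HepG2-A16-CD81EGFP cells, 3 × 10^3 per well, 1536-well, plated on prespotted compound at 10 μM final, parasite-free screening media added to match infected plates; puromycin 10 μM positive, DMSO 0.5% negative; run in parallel with 48 h PbLuc assay at 37 °C, 5% CO2; viability by CellTiter-Glo luminescence, normalized to controls.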

Row | SMILES | cytotoxicity at 10 µM [%]
1 | Cc1noc(C)c1CN1C[C@@H]2COC[C@@H](C(=O)N3CCCO3)[C@@H]2C1 | -69.9
2 | O=C(Nc1ccc(Br)cc1F)c1ccc(N2CCOCC2)nn1 | 22.4
3 | CCS(=O)(=O)N1CCC2(CN(C(=O)c3cn(C)cn3)C2)C1 | 6.4
4 | COc1c(CNC2(c3noc(C)n3)CCC2)c(C(C)C)nn1C | 2.08
5 | CN(C)CCN1C2(CCN(Cc3nccs3)C2)c2ccccc2S1(=O)=O (stereo unspecified) | -71.8
6 | CCCn1nccc1S(=O)(=O)N1CCC2(CCCN(C(C)C)C2=O)C1 (stereo unspecified) | 5.96
7 | CC(C)n1nc(Cn2cccn2)c2c1CN(C1CCOCC1)C2 | 6.98
8 | COCCNC(=O)NC1(c2nc(-c3ccncc3)no2)CCCCC1 | -2.46
9 | CC[C@@H]1N(Cc2ccc(F)cc2)CCC[C@]12CCC(=O)N2C | 9.42
10 | Cc1ncc(C(=O)N2CCCC(Cc3nccs3)C2)cn1 (stereo unspecified) | -2.03
11 | c1cnn(CCNCc2csc(-c3ccsc3)n2)c1 | 1.97
12 | CCOc1ccc(Cl)cc1C1CCCN1 (stereo unspecified) | -12.3
13 | Cc1nnc(N2CC[C@H]3C[C@H](C(=O)N(C)C)O[C@@H]3C2)s1 | -80.9
14 | COCC(=O)N1CC[C@H]2[C@H]1CCN2CC(C)C | 1.18
15 | O=S(=O)(NCCCn1cccn1)c1ccc2c(c1)CCC2 | -4.59
16 | Cc1cc(C)c(C(=O)N2CCOC(CCN(C)C)C2)o1 (stereo unspecified) | -1.92
17 | CCCC(=O)N(CCCN1CCOCC1)c1nc2c(C)ccc(Cl)c2s1 | -10.2
18 | CS(=O)(=O)CCCN1CCOC2(CCc3ccccc32)C1 (stereo unspecified) | -5.14
19 | CN1C(=O)CC(c2cnn(C)c2)C12CCN(C(=O)c1ccno1)CC2 (stereo unspecified) | -74.1
20 | Cc1ccc(CN2C[C@@H]3[C@@H](C2)OCC(=O)N3Cc2ccncc2)s1 | -67.7
21 | Clc1cccc2c3c([nH]c12)CCN(Cc1cc2n(n1)CCCNC2)C3 | -17.1
22 | N#Cc1cccnc1N1CCCC(CO)(Cc2cccc(Cl)c2)C1 (stereo unspecified) | 6.29
23 | O=C(Cc1ccccc1Cl)N1CCN(CC(O)COCCO)CC1 (stereo unspecified) | 5.51

Row | SMILES | cytotoxicity at 10 µM [%]
24 | O=C(Nc1nc2c(s1)CCC2)NC1CCCC1 | -8.6
25 | CSc1ncc(C(=O)N(C)C(C)Cc2ccccn2)cn1 (stereo unspecified) | 15.9
26 | Cn1ccnc(Sc2ccccc2)c1=O | 0.483
27 | CSc1cccc(NC(C)C(=O)Nc2nccs2)c1 (stereo unspecified) | 3.05
28 | COc1ccc(CCNC(=O)Nc2cc(C)nn2C)cc1 | -2.87
29 | O=C(c1cccc(F)c1)N(CCCO)S(=O)(=O)c1cccs1 | 3.51
30 | Cc1cnn(CC2CCCN2C(=O)Cc2ccc3c(c2)CCO3)c1 (stereo unspecified) | -144
31 | CCn1ccc(NC(=O)CN2C(=O)CC(C)(C)c3ccccc32)n1 | -5.01
32 | O=C(c1ccncn1)N1CCC[C@]2(C[C@@H](OCc3ccccn3)CO2)C1 | -72.9
33 | Cc1cc(C)n(Cc2cccc(C(=O)NCCN3CCOCC3)c2)n1 | -12.8
34 | CNC(=O)c1cc(NC(=O)NCC2CCS(=O)(=O)C2)ccc1OC (stereo unspecified) | 9.57
35 | CN(C)c1nc2c(c(N(C)Cc3n[nH]c4c3CCCC4)n1)CCNCC2 | 3.2
36 | O=C(CNC(=O)C1CCCC1)NCC(O)c1ccc2ccccc2c1 (stereo unspecified) | 0.587
37 | CN(C)c1ncc(I)c(C2CCCCN2C)n1 (stereo unspecified) | 1.74
38 | CN(C)c1nc2c(c(=O)[nH]1)Cc1ccccc1OC2 | -104
39 | O=C(c1ccc(C2CCCN2)s1)N1CC=CC1 (stereo unspecified) | 1.33
40 | c1ccc2c(c1)COC1(CCCC1)N2 | 10.4
41 | Cc1csc(N2CCCN(c3cc(C)nc(C)c3C#N)CC2)n1 | 22.6
42 | CCCC(N)CNS(=O)(=O)Cc1cccc(C#N)c1 (stereo unspecified) | 6.13
43 | O=C(c1ccncc1)N1CCCC2(COCCN(c3ccccc3)C2)C1 (stereo unspecified) | 2.31
44 | CCCS(=O)(=O)N1CCN(c2cc(-n3ccnc3)nc(C)n2)CC1 | -1.89
45 | CCN(C(=O)Nc1nncs1)C(C)c1cccc(OC)c1 (stereo unspecified) | 4.84
46 | O=C1CC(c2ccncc2)c2c(sc3c2CCCC3)N1 (stereo unspecified) | 5.57

Row | SMILES | cytotoxicity at 10 µM [%]
47 | Cc1ccc2c(C(=O)N(C)C)cc(-c3cnn(CCO)c3)nc2c1C | 3.69
48 | CC(C)n1ccnc1C1CCCN(c2nc3ccccc3s2)C1 (stereo unspecified) | 5.07
49 | COCC1CCN(CCCc2cccc(OC)c2)CC1 | -11
50 | CN1C[C@@H]2COC[C@]2(C(=O)NCc2cccs2)C1 | 9.22
51 | CC(C)(C)c1cc(NC(=O)CN2CCCC(Cn3cncn3)C2)on1 (stereo unspecified) | 3.69
52 | CCCN(CCc1ccccc1)c1ncnc2oc(C)nc12 | 8.74
53 | Cn1cc(N2CC3(COCCN(Cc4ccsc4)C3)OCC2=O)cn1 (stereo unspecified) | 3.55
54 | CC(C)c1nnc2n1CC(CNCc1ccsc1)CC2 (stereo unspecified) | -1.61
55 | CCN(CCc1nccs1)C(=O)c1ccco1 | 15.4
56 | Cc1ccsc1CCNC(=O)C1(Oc2cccnc2C)CCNCC1 | -2.37
57 | O=C(NCC(CO)Cc1ccc(Cl)cc1)c1ccncc1Cl (stereo unspecified) | 5.21
58 | CCOc1ccc(OCC)c(NCc2cc(C)on2)c1 | -40.1
59 | COCCn1c(=O)n(Cc2ccc(Cl)s2)c2cc(C(=O)O)ccc21 | -5.54
60 | CN(c1ncnc2sccc12)C1CCCN(c2cccnn2)C1 (stereo unspecified) | 0.0357
61 | CN(C)Cc1nn(C)c2c1CN(C(=O)c1cccc(C#N)c1)C2 | 7.38
62 | CNC(=O)N1CCN(C(=O)C(C)C)CC2(CC(=O)N(C)C2)C1 (stereo unspecified) | 7.43
63 | Cc1ncc(CN2Cc3ccccc3OC3(CCC(CO)CC3)C2)cn1 (stereo unspecified) | 0.179
64 | CC(NC(=O)COc1ccc(Cl)cc1Cl)c1nncn1C(C)C (stereo unspecified) | 1.67
65 | Cn1cnc2cc(C(=O)NS(=O)(=O)c3ccccc3Cl)ccc21 | -7.43
66 | Cc1nn(C)cc1S(=O)(=O)N(C)[C@@H]1CCC[C@@H](n2ccnc2)[C@@H]1O | -2.78
67 | COCC1COCCC12CCN(C(=O)CCOc1ccccc1)CC2 (stereo unspecified) | -18.7
68 | CN(C)c1ccc(C(=O)N2CCC(c3n[nH]c(C4CC4)n3)CC2)cc1 | -2.42
69 | CN(C)c1nc(CNC(=O)Nc2cccc([S+](C)[O-])c2)cs1 (stereo unspecified) | -5.27

Row | SMILES | cytotoxicity at 10 µM [%]
70 | Cc1ccc(O[C@@H]2C[C@H]3CN(C(=O)c4cnccn4)CCN3C2)cc1 | 1.12
71 | O=C(c1ccnnc1)N1CCN2C[C@H](Oc3cccnc3)C[C@H]2C1 | 1.43
72 | Cc1ccc(CN2CC[C@H]3OCC[C@@H](c4nc(C)no4)[C@H]3C2)cc1 | -6.95
73 | CC(=O)N1CCCC2(CN(Cc3ccc(C)s3)CCO2)C1 (stereo unspecified) | 0.102
74 | CC(C)OCCS(=O)(=O)c1ccccc1C#N | 8.24
75 | CCNC(=O)N1CCC(n2ccc(C(F)(F)F)n2)CC1 | 10.5
76 | CCC(C)Sc1nncn1-c1ccc(OC)nc1 (stereo unspecified) | -1.35
77 | O=C(NCc1ccco1)[C@@H]1CCO[C@@H]2CCN(c3ncccn3)C[C@@H]21 | -68.3
78 | CN(C)Cc1cnc(C2CN(C(=O)c3ccccc3Cl)CCO2)[nH]1 (stereo unspecified) | 1.07
79 | Cc1nc(C)n(CC2CCCN(CC(=O)Nc3nnc(C)s3)C2)n1 (stereo unspecified) | -18.9
80 | CC(C)C(=O)N(C)CC(=O)Nc1ccc(Br)cn1 | -6.22
81 | CC(C)c1n[nH]c(C2CN(C(=O)COc3ccc(F)cc3)CCO2)n1 (stereo unspecified) | -5.7
82 | COc1ccc(-c2nnc(SC(C)C(=O)NC(C)(C)C)[nH]2)c(OC)c1 (stereo unspecified) | 66.5
83 | Cc1cc(C(=O)NCCC(=O)N2CCCc3ccccc32)no1 | 2.29
84 | CCS(=O)(=O)CCN(C)C(=O)NC(C)c1ccc(C)s1 (stereo unspecified) | -9.02
85 | O=C(C1CCC2(CCN(c3nncs3)CC2)C1)N1CCCC1 (stereo unspecified) | 9.43
86 | Cc1cc2ccccc2n1CCC(=O)N1CCC2(CC1)CNC(=O)C2 | 0.105
87 | COCCN1CCC(CN(Cc2ccncc2)C2CCCCC2)CC1 | -2.91
88 | Cc1cccc(Nc2noc3c2CN(C(=O)c2ccn(C)n2)CC3)c1C | -0.61
89 | O=S1(=O)N(c2ccccc2)C[C@H](O)[C@]12CCNC2 | 0.827
90 | O=S(=O)(c1cccc(F)c1)N1C[C@H]2CC[C@@H](C1)N(Cc1ccccc1)C2 | -3.03
91 | Cc1ccc2oc(C(=O)N3CCCC(n4nc(C)nc4C)C3)cc2n1 (stereo unspecified) | -7.39
92 | OCc1ccc(-c2c(-c3ccccc3)ncn2CCN2CCOCC2)o1 | -18.9

Row | SMILES | cytotoxicity at 10 µM [%]
93 | CC(C)NC(=O)CC1(Cn2cnnn2)CCCCC1 | 9.54
94 | O=C(O)Cn1ccc(=O)c2ccc(Cl)cc21 | -7.76
95 | Cc1nc(C)n(CC2CCCN2Cc2nc(-c3ccsc3)no2)n1 (stereo unspecified) | -9.8
96 | CC1CCN(Cc2c(C(C)C)[nH]c3ncccc23)CC1 | -6.43
97 | CN1CCN(C[C@H]2CC[C@@H](Cc3ccc4c(c3)OCO4)O2)CC1 | -5.13
98 | Cc1cc(C)n(C2CCN(C(=O)CN3C(=O)CSc4ccccc43)C2)n1 (stereo unspecified) | -15.3
99 | Cc1ncc(-c2ccncc2)c(C2CCN(C(=O)c3ccno3)CC2)n1 | 2.08
100 | COC1[C@@H]2CC[C@H]1CN(c1nc(C)nc3sccc13)C2 (stereo partly specified) | 34
101 | CCCN(CCc1ccccn1)C(=O)CCc1cnn(C)c1 | -2.84
102 | COc1ccc(CNC(=O)Nc2cccnc2N2CCCC2)cc1OC | -24.6
103 | O=C(c1cnco1)N1C[C@@H]2CC[C@H](Oc3cccc(F)c3)[C@@H]2C1 | -6.18
104 | CC(O)CN1CCN(C(=O)c2ccc(CN(C)C)cc2)CC1 (stereo unspecified) | -8.09
105 | Cn1cc(-c2cnc(N3CCCC3)nc2)cc1C(=O)O | -16.3
106 | CC(C)c1nnc2n1CCN(C(=O)Cc1csc(C(C)(C)C)n1)C2 | -4.54
107 | Cn1ncnc1NCc1ccccc1Cl | -8.04
108 | Cc1cc(C)n(CC2CCCCN2C(=O)c2ccc3c(c2)COC3)n1 (stereo unspecified) | -24.4
109 | CC(C(=O)NCCN1CCOCC1)n1cncn1 (stereo unspecified) | -2.85
110 | Cc1cnc(C)c(-c2cc(O)c3c(c2)CN(Cc2nccs2)CCO3)n1 | 1.69
111 | COCCCNC(=O)c1cn(C(C)(C)C)c2ncccc12 | 0.0915
